# pIC50: −log10 of the molar value. Calls of active or inactive are those of the source. The calls are words filed in the database; no cut-off is given here.
# Assays:
# Liver microsomes [1] = test: Inhibition of NADPH-catalyzed lipid peroxidation in Wistar rat liver microsome at 90 ug/ml after 10 mins; type: functional
# Summary of the method: (§1)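 Liver microsomes came from male Wistar rats of about 200 g. Each mix held microsomes (1 mg protein), 0.025 M Tris-HCl pH 7.5, 3 mM ADP and 0.15 mM FeCl3. Mixes were preincubated 10 min at 37 °C, then 10 min with compound in DMSO. Peroxidation was started with 0.5 mM NADPH and stopped with TCA/HCl/TBA. Samples were heated at 95 °C for 30 min and TBA-reactive substance read at 535 nm.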
# HUVEC [2] = test: Inhibition of TNF-alpha-induced ICAM1 expression in HUVEC cells after 2 hrs by ELISA; type: functional, cell-based; settings: Homo sapiens
# Summary of the method: (§2)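 Cell-ELISA: HUVECs were pretreated with compound for 2 h, then given TNF-α 10 ng/ml for 16 h (ICAM-1, VCAM-1) or 4 h (E-selectin). Cells were fixed in 1% glutaraldehyde and blocked with 3% milk. Specific mAbs were applied overnight at 4 °C, then HRP goat anti-mouse, with OPD substrate at pH 4.5. The reaction was stopped with H2SO4 and A490 read. % inhibition = [1 − A490(compound)/A490(control)] × 100. Three independent experiments.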
# HUVEC [3] = test: Inhibition of TNF-alpha-induced ICAM1 expression in HUVEC cells at 90 ug/ml after 2 hrs by ELISA; type: functional; settings: Homo sapiens; summary of the method: as §2
# [4] = Cytotoxicity against HUVEC cells assessed as cell viability at 90 ug/ml after 24 hrs by MTT assay; type: cell-based; settings: human, read-out: Activity
# Summary of the method: (§3)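 Primary HUVECs were isolated by mild trypsinization, grown in M-199 with 15% FCS and ECGF, and used at passages 3–4. Cells got compound or 0.25% DMSO vehicle for 24 h. MTT (5 mg/ml) was added for the final 4 h, formazan dissolved in DMSO, and A570 read. Trypan blue exclusion confirmed the result. Runs were done at least 3 times in triplicate wells.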
# HUVEC [5] = test: Inhibition of TNF-alpha-induced E-selectin expression in HUVEC cells at 90 ug/ml after 2 hrs by ELISA; type: functional; settings: Homo sapiens; summary of the method: as §2
# HUVEC [6] = test: Inhibition of TNF-alpha-induced E-selectin expression in HUVEC cells after 2 hrs by ELISA; type: functional, cell-based; settings: Homo sapiens; summary of the method: as §2
# HUVEC [7] = test: Inhibition of TNF-alpha-induced VCAM1 expression in HUVEC cells after 2 hrs by ELISA; type: functional, cell-based; settings: Homo sapiens; summary of the method: as §2
# HUVEC [8] = test: Blockade of TNF-alpha-induced p65 nuclear translocation in HUVEC cells after 2 hrs by Western blot; type: functional, cell-based; settings: Homo sapiens
# Summary of the method: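 HUVECs (2 × 10^6) were pretreated with or without compound for 2 h, then given TNF-α 10 ng/ml for 30 min. Extracts ran on 8% SDS-PAGE and were blotted with anti-p65, with γ-tubulin as loading control. Detection used an HRP anti-rabbit secondary and DAB.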
# HUVEC [9] = test: Inhibition of TNF-alpha-induced ICAM1 expression in HUVEC cells at 90 ug/ml after 2 hrs by flow cytometry; type: functional; settings: Homo sapiens
# Summary of the method: (§4)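 Flow cytometry: HUVECs were pretreated with compound for 2 h, then given TNF-α 10 ng/ml for 16 h (ICAM-1, VCAM-1) or 4 h (E-selectin). Cells were dislodged and stained with mAb (1.0 µg/10^6 cells, 30 min, 4 °C), then FITC goat anti-mouse IgG. Cells were fixed in 1% paraformaldehyde and 20,000 events acquired. Autofluorescence was subtracted and mean fluorescence intensity taken from three independent experiments.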
# HUVEC [10] = test: Inhibition of TNF-alpha-induced VCAM1 expression in HUVEC cells at 90 ug/ml after 2 hrs by flow cytometry; type: functional; settings: Homo sapiens; summary of the method: as §4
# HUVEC [11] = test: Inhibition of TNF-alpha-induced NF-kappaB activation in HUVEC after 2 hrs by […] mobility shift assay; type: functional, cell-based; settings: Homo sapiens
# Summary of the method: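 HUVECs were pretreated with compound for 2 h, then given TNF-α 10 ng/ml for 30 min. Nuclear extract (10 µg) was incubated with 40–80 fmol of 32P-labelled NF-κB oligonucleotide in HEPES/NaCl/Tris buffer pH 7.5 with poly(dI-dC), 30 min at room temperature. Complexes were resolved on a 4% native gel and seen by autoradiography. Specificity was checked with excess unlabelled oligo.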
# Neutrophil [12] = test: Inhibition of TNF-alpha-induced adhesion of neutrophils to endothelium after 2 hrs by neutrophil adhesion assay; type: functional, cell-based; settings: Homo sapiens
# Summary of the method: (§5)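 Static adhesion: HUVEC monolayers were pretreated with compound for 2 h, then given TNF-α 10 ng/ml for 6 h. Neutrophils from healthy donor blood (dextran sedimentation, Ficoll-Hypaque, hypotonic lysis) were added at 6 × 10^4/well and left 1 h at 37 °C. Bound cells were measured with OPD/CTAB/aminotriazole substrate at A490. % inhibition was calculated as for the ELISA. Three independent experiments.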
# HUVEC [13] = test: Inhibition of TNF-alpha-induced E-selectin expression in HUVEC cells at 90 ug/ml after 2 hrs by flow cytometry; type: functional; settings: Homo sapiens; summary of the method: as §4
# Neutrophil [14] = test: Inhibition of TNF-alpha-induced adhesion of neutrophils to endothelium at 90 ug/ml after 2 hrs by neutrophil adhesion assay; type: functional; settings: Homo sapiens; summary of the method: as §5
# HUVEC [15] = test: Inhibition of TNF-alpha-induced VCAM1 expression in HUVEC cells at 90 ug/ml after 2 hrs by ELISA; type: functional; settings: Homo sapiens; summary of the method: as §2
# HUVEC [16] = test: Inhibition of TNF-alpha-induced ICAM1 expression in HUVEC cells at 60 ug/ml after 2 hrs by ELISA; type: functional; settings: Homo sapiens; summary of the method: as §2
# [17] = Cytotoxicity against HUVEC cells assessed as cell viability at 60 ug/ml after 24 hrs by MTT assay; type: cell-based; settings: human, read-out: Activity; summary of the method: as §3
# Liver microsomes [18] = test: Inhibition of NADPH-catalyzed lipid peroxidation in Wistar rat liver microsome at 60 ug/ml after 10 mins; type: functional; summary of the method: as §1
# HUVEC [19] = test: Inhibition of TNF-alpha-induced ICAM1 expression in HUVEC cells at 70 ug/ml after 2 hrs by ELISA; type: functional; settings: Homo sapiens; summary of the method: as §2
# [20] = Cytotoxicity against HUVEC cells assessed as cell viability at 70 ug/ml after 24 hrs by MTT assay; type: cell-based; settings: human, read-out: Activity; summary of the method: as §3
# Liver microsomes [21] = test: Inhibition of NADPH-catalyzed lipid peroxidation in Wistar rat liver microsome at 70 ug/ml after 10 mins; type: functional; summary of the method: as §1
# HUVEC [22] = test: Inhibition of TNF-alpha-induced ICAM1 expression in HUVEC cells at 110 ug/ml after 2 hrs by ELISA; type: functional; settings: Homo sapiens; summary of the method: as §2
# Liver microsomes [23] = test: Inhibition of NADPH-catalyzed lipid peroxidation in Wistar rat liver microsome at 110 ug/ml after 10 mins; type: functional; summary of the method: as §1
# [24] = Cytotoxicity against HUVEC cells assessed as cell viability at 110 ug/ml after 24 hrs by MTT assay; type: cell-based; settings: human, read-out: Activity; summary of the method: as §3
# HUVEC [25] = test: Inhibition of TNF-alpha-induced ICAM1 expression in HUVEC cells at 80 ug/ml after 2 hrs by ELISA; type: functional; settings: Homo sapiens; summary of the method: as §2
# Liver microsomes [26] = test: Inhibition of NADPH-catalyzed lipid peroxidation in Wistar rat liver microsome at 80 ug/ml after 10 mins; type: functional; summary of the method: as §1
# [27] = Cytotoxicity against HUVEC cells assessed as cell viability at 80 ug/ml after 24 hrs by MTT assay; type: cell-based; settings: human, read-out: Activity; summary of the method: as §3
# [28] = Cytotoxicity against HUVEC cells assessed as cell viability at 100 ug/ml after 24 hrs by MTT assay; type: cell-based; settings: human, read-out: Activity; summary of the method: as §3
# HUVEC [29] = test: Inhibition of TNF-alpha-induced ICAM1 expression in HUVEC cells at 100 ug/ml after 2 hrs by ELISA; type: functional; settings: Homo sapiens; summary of the method: as §2
# Liver microsomes [30] = test: Inhibition of NADPH-catalyzed lipid peroxidation in Wistar rat liver microsome at 100 ug/ml after 10 mins; type: functional; summary of the method: as §1
smiles,measurement,setting,value
CCOC(=O)/C=C/c1coc2cc(O)ccc2c1=O,inhibition,Liver microsomes [1],32.3%
same,pIC50,HUVEC [2],3.57
same,inhibition at 90 µg/mL,HUVEC [3],68.2%
same,"viability at 24 h, 90 ug/ml",[4],95%
CCOC(=O)/C=C/c1coc2ccccc2c1=O,inhibition at 90 µg/mL,HUVEC [5],> 95%
same,inhibition,Liver microsomes [1],52.9%
same,Activity,HUVEC [6],Dose-dependent effect
same,pIC50,HUVEC [2],3.74
same,Activity,HUVEC [7],Dose-dependent effect
same,inhibition at 90 µg/mL,HUVEC [3],90%
same,Activity,HUVEC [8],Active
same,inhibition at 90 µg/mL,HUVEC [9],95%
same,inhibition at 90 µg/mL,HUVEC [10],95%
same,Activity,HUVEC [11],Active
same,Activity,Neutrophil [12],Dose-dependent effect
same,inhibition at 90 µg/mL,HUVEC [13],95%
same,inhibition at 90 µg/mL,Neutrophil [14],65%
same,inhibition at 90 µg/mL,HUVEC [15],> 95%
same,"viability at 24 h, 90 ug/ml",[4],96%
CC(C)OC(=O)/C=C/c1coc2cc(O)ccc2c1=O,inhibition at 60 µg/mL,HUVEC [16],52.5%
same,pIC50,HUVEC [2],3.66
same,"viability at 24 h, 60 ug/ml",[17],96%
same,inhibition,Liver microsomes [18],26.2%
CC(C)OC(=O)/C=C/c1coc2ccccc2c1=O,inhibition at 70 µg/mL,HUVEC [19],73.5%
same,pIC50,HUVEC [2],3.63
same,"viability at 24 h, 70 ug/ml",[20],98%
same,inhibition,Liver microsomes [21],50.8%
O=c1ccoc2ccccc12 [CHROMONE],inhibition,Liver microsomes [1],25.4%
same,inhibition at 90 µg/mL,HUVEC [3],47.5%
same,"viability at 24 h, 90 ug/ml",[4],95%
CCCOC(=O)/C=C/c1coc2cc(O)ccc2c1=O,inhibition at 110 µg/mL,HUVEC [22],63.5%
same,pIC50,HUVEC [2],3.46
same,inhibition,Liver microsomes [23],39.8%
same,"viability at 24 h, 110 ug/ml",[24],97%
CCCOC(=O)/C=C/c1coc2ccccc2c1=O,inhibition at 80 µg/mL,HUVEC [25],81.8%
same,pIC50,HUVEC [2],3.64
same,inhibition,Liver microsomes [26],42.5%
same,"viability at 24 h, 80 ug/ml",[27],97%
C=CCOC(=O)/C=C/c1coc2ccccc2c1=O,inhibition,Liver microsomes [1],43.4%
same,pIC50,HUVEC [2],3.60
same,inhibition at 90 µg/mL,HUVEC [3],64.5%
same,"viability at 24 h, 90 ug/ml",[4],95%
C=CCOC(=O)/C=C/c1coc2cc(O)ccc2c1=O,pIC50,HUVEC [2],3.56
same,"viability at 24 h, 100 ug/ml",[28],97%
same,inhibition at 100 µg/mL,HUVEC [29],55.2%
same,inhibition,Liver microsomes [30],13.3%
